Screening data from PubChem.
An excerpt weighted towards active compounds, which were near 2% of everything screened.
LMPTP inh = LMPTP (human) inhibition. P24666. recombinant LMPTP-A, OMFP fluorogenic substrate, fluorescence intensity. inhibition, % at 20 µM. actives 0.22% (n = 360,000). AID 651560;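 active means compounds that cut the enzyme signal by at least half of the control window in the single-dose screen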;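 further: plate controls were DMSO wells with enzyme plus substrate for no effect and substrate without enzyme for full effect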
Target sequence (P24666 whole entry, looked up): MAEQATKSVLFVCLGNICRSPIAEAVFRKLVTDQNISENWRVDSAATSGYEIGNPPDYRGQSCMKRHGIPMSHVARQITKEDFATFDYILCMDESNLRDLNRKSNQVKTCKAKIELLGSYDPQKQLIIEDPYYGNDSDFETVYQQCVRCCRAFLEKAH
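Test system: LMPTP-A, protein tyrosine phosphatase of low molecular weight; Input: 0.625 nM enzyme; Incubation: 50 min dark incubation at room temperature; Signal: endpoint fluorescence intensity from OMFP dephosphorylation; Read-out basis: % inhibition versus control wells.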
STEP block = STEP (human) phosphatase inhibition; P54829; recombinant STEP, OMFP fluorogenic substrate, fluorescence; inhibition, % at 20 µM; actives 0.25% (n = 360,000); AID 588621;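 active means inhibition at 20 µM, scaled per plate between control wells, above about 37%, limit read from the data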;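 further: 0% = DMSO with enzyme and substrate and 100% = substrate only without enzyme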
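material = STEP tyrosine phosphatase | reagent = fluorogenic phosphatase substrate OMFP at 25 µM final | doses = single compound dose of 20 µM, 1% DMSO final | schedule = 20 min reaction, room temperature, in the dark | measured by = fluorescence, 480/540 nm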
CSN deneddyl inh = inhibitors of human CSN-mediated cullin deneddylation | AID 651999 | Q92905 | inhibition, % at 12.5 µM | Purified CSN, SCF-Nedd8-OG deneddylation, fluorescence polarization | actives 0.38% (n = 360,000);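 active means pattern-corrected inhibition above about 35%, with an unprinted fluorescence ratio check between 0.5 and 1.5, limit read from the data, passing the limit was not always enough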;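 further: 0% = enzyme with substrate and 100% = substrate without enzyme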
Target sequence (Q92905 whole entry, looked up, one chain of several): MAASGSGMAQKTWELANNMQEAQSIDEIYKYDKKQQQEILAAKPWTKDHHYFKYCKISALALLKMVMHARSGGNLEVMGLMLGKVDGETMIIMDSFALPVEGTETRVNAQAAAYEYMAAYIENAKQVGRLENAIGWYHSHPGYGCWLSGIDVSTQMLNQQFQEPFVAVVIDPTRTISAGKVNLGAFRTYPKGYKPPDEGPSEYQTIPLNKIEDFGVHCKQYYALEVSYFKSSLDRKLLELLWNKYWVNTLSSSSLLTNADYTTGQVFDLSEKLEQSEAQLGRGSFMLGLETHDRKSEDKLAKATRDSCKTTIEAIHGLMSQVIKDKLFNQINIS
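Schedule: reaction 90 min, room temperature / Assay system: HEK293T-derived human Csn5 enzyme / Input: Csn5 at 0.24 nM final / Measure: inhibition of Csn5 cleavage, % / Control set: substrate-only high control, full reaction low control / Technique: fluorescence polarization of the substrate / Buffer or medium: Tris/NaCl/DTT buffer, pH 7.5 / Reagent: SCFSkp2-Nedd8OG substrate at 10 nM final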
SUMO1 PPI mod = modulators of human SUMO1-mediated protein-protein interactions; AID 602429; SUMO1 binding to a labelled peptide, TR-FRET, 1 h; actives 0.33% (n = 360,000); P63165; inhibition, % at 20 µM; in the data active means inhibition above about 37%
Scp-1 inhibitor = Scp-1 (human) phosphatase inhibition; Q9GZU7; Recombinant Scp1, phosphopeptide, malachite green phosphate absorbance; inhibition, % at 20 µM; actives 0.88% (n = 340,000); AID 493091;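 active means inhibition above about 50% at 20 µM, limit read from the data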;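 further: plate controls were DMSO wells with enzyme for no effect and wells lacking enzyme for full effect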
Target sequence (Q9GZU7 76-261 limits assumed): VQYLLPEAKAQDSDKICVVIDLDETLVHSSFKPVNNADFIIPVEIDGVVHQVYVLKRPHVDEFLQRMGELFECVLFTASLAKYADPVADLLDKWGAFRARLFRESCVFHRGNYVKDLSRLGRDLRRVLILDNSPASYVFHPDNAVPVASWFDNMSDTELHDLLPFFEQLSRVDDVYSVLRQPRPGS
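Test system – truncated SCP-1 phosphatase (76-261aa) · Reagent – Phosphorylated 17-residue peptide substrate · Incubation – 45 min room-temperature reaction, 5 min colour, 30 min stabiliser · Detection – colorimetric phosphate reagent with accelerator and stabiliser, absorbance at 630 nm · Measure – % inhibition at 20 µM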
DNMT1 inh = DNMT1 (human) enzyme inhibition | P26358 | DNMT1 molecular beacon, Hinp1I cleavage, fluorescence | inhibition (reported as % activation of signal), % at 10 µM | actives 0.83% (n = 360,000); in the data active means inhibition above about 50%
Scp-1 conf = confirmation of human Scp-1 phosphatase inhibitors | inhibition, % at 20 µM | shares compounds with Scp-1 inhibitor | actives 61% (n = 2,500) | recombinant SCP-1 catalytic domain, phosphate release, malachite green absorbance;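 active means inhibition of at least 30% at 20 µM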;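 further: plate controls were DMSO with enzyme for no effect and buffer wells lacking enzyme for full effect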
MG interference = interferes with malachite green readout, flagging false Scp-1 hits; 2,500 tested, under 10 active; Colorimetric interference counterscreen, malachite green absorbance 630 nm; shares compounds with Scp-1 inhibitor; AID 540313; apparent inhibition (interference), % at 20 µM;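 active means inhibition of at least 30% at 20 µM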;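 further: compounds added after enzyme reaction finished so only phosphate colour detection is probed; plate controls were DMSO wells with completed Scp-1 reaction for no effect and substrate wells lacking enzyme for full effect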
Scp1 DSF = binds human Scp-1, shifting its melting temperature | shares compounds with Scp-1 inhibitor | Recombinant SCP1, Sypro Orange thermal shift Tm | thermal shift relative to vanadate control, % at 40 µM | actives 25% (n = 1,500);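 active means substances whose mean melting-temperature shift, as a percentage of the reference inhibitor's shift, reaches about 5.3%, limit read from the data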;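 further: 0% = Tm of DMSO wells and 100% = Tm with sodium orthovanadate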
DNMT1 interf DR = counter-screen for DNMT1 inhibitors: spectral interference, dose response | shares compounds with DNMT1 inh | molecular beacon fluorescence | IC50, µM | 200 tested, under 10 active
DNMT1 inh conf = DNMT1 inhibition confirmation, single concentration. shares compounds with DNMT1 inh. DNMT1 molecular beacon HinP1I cleavage, fluorescence. inhibition, % at 10 µM. actives 8% (n = 2,300). AID 602385;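 active means average inhibition of at least 30% in the single-concentration confirmation test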
DNMT1 interf = beacon fluorescence artifact counter-screen. shares compounds with DNMT1 inh. DNMT1 molecular beacon spectral interference counterscreen, fluorescence 485/520. activation (fluorescence interference), % at 10 µM. actives 1% (n = 2,300);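 active means activation of at least 30% at 10 µM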;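 further: DNMT1 catalytic domain with a HinP1I cleavage step and a FAM/dabcyl DNA beacon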
STEP inh conf = STEP (human) phosphatase inhibition, single concentration confirmation | shares compounds with STEP block | recombinant STEP, OMFP fluorogenic substrate, fluorescence | inhibition, % at 20 µM | actives 32% (n = 520) | AID 623866;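 further: 0% = enzyme with substrate plus DMSO and 100% = substrate without enzyme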
* marks the source's active call; other numbers are inactive results; · = not tested or not shown; ! = a repeat was not active. Unless noted, how the calls were made is not given here.

SMILES	LMPTP inh	STEP block	CSN deneddyl inh	SUMO1 PPI mod	Scp-1 inhibitor	DNMT1 inh	DNMT1 inh conf	DNMT1 interf	others
O=C1CN=C(c2ccc(Br)cc2)c2c(sc3c2CCCC3)N1CCN1CCCCC1	1	-2	-7	0	-1	0	·	·
C=CCNC(=O)c1c(N)n(Cc2ccco2)c2nc3ccccc3nc12	3	7	6	20	26	102*	0	-1
O=C1NC(=O)C(=Cc2ccc(SC3CCCCC3)o2)C(=O)N1	5	1	20	9	53*	86*	10	0	Scp-1 conf=75*;MG interference=-9;Scp1 DSF=-7
O=C1NC(=O)N(Cc2ccco2)C(=O)/C1=C/c1cccn1CCOc1ccccc1Cl	3	0	22	20	6	69*	22	0
CCN(C(=O)COC(=O)C(O)(c1ccccc1)c1ccccc1)c1c(N)n(Cc2ccccc2)c(=O)[nH]c1=O	-1	-1	-1	5	-5	2	·	·
CCCCCCn1c(=O)c(C(=O)Nc2ncccc2O)c(O)c2ccccc21	20	7	5	15	0	70*	1	4
Cc1c(C=O)c2ccccc2n1Cc1ccccc1	0	0	-1	2	-6	3	·	·
CCN(CC)P(=O)(NC(=O)C(Cl)(Cl)Cl)N(CC)CC.[Cl-].[Cl-].[Cl-].[Nd+3]	44	87*	104*!	107*	101*	27	·	·	Scp-1 conf=70*;MG interference=-17;Scp1 DSF=-8;STEP inh conf=25*
O=c1[nH]c(=O)n(Cc2ccccc2Cl)c(O)c1C=Nc1ccc(F)cc1	-1	-1	5	3	0	8	·	·
O=C1c2cccc(N3CCNCC3)c2C2CCCCN12 (configuration not stated)	-1	3	3	2	·	-8	·	·
O=C1C=C(N2CC2)c2ccccc2C1=O	17	7	13	65*	·	121*	88*	-10	DNMT1 interf DR=>99
CCOC(=O)c1c(-n2c(C)cc(C=C3C(=O)NC(=O)NC3=O)c2C)sc2c1CCCC2	3	1	13	30	0	44	·	·
CN1C(=O)NC(=O)/C(=C\c2ccc([N+](=O)[O-])o2)C1=O	11	44*	42	34	53*	101*	112*	-2	DNMT1 interf DR=>99
N/C(=N\N=C/c1ccc(-c2ccc(O)c(C(=O)O)c2)o1)N[N+](=O)[O-]	30	71*	41	27	80*	88*	96*	-4	DNMT1 interf DR=>99
COc1ccc(CCn2c(O)c(C=NCc3ccc4c(c3)OCO4)c(=O)[nH]c2=O)cc1OC	1	0	-1	0	-9	-1	·	·
Cc1ccc(N2C(=O)NC(=O)/C(=C/c3ccoc3)C2=O)cc1	56*	95*	88*	102*	84*	93*	64*	-5	DNMT1 interf DR=>99
CCC(C)C12CN3CCN(CC(C)(C3)C1O)C2 (configuration not stated)	-3	-2	3	2	-7	-1	·	·
C[C@]12CCC3C(CC[C@H]4C[C@@H](O)CC[C@]34C)C1C/C(=N/O)[C@@H]2O (some centres not stated)	0	-3	-1	1	3	1	·	·
O=c1[nH]c(=O)n(CCc2ccc(F)cc2)c(O)c1C=NCc1ccc2c(c1)OCO2	50*	14	6	0	-6	78*	1	3
O=C1NC(=O)C(=Cc2ccc(-c3cc(Cl)ccc3[N+](=O)[O-])o2)C(=O)N1	23	9	14	11	69*	78*	2	-3
CN(C)C(=O)Oc1ccc2nnc3ccnn3c2c1	-1	-2	0	-24	-9	-2	·	·
CCOC(=O)c1c(N)n(CCN2CCCCC2)c2nc3ccccc3nc12	1	0	10	-6	-7	-7	·	·
CN(C)[C@@H]1C(=O)C(C(N)=O)=C(O)[C@@]2(O)C(=O)C3=C(O)c4c(O)ccc(Cl)c4[C@@](C)(O)C3C[C@@H]12 (some centres not stated)	19	2	44	14	-1	56*	2	0
O=Cc1c(C(=O)O)n(Cc2ccc(Cl)cc2)c2ccccc12	0	-6	60*	10	-3	95*	15	1
N#CC(C#N)=C(N)c1cccnc1	0	-1	-4	2	-4	62*	2	4
SMILES	LMPTP inh	STEP block	CSN deneddyl inh	SUMO1 PPI mod	Scp-1 inhibitor	DNMT1 inh	DNMT1 inh conf	DNMT1 interf	others
CCC(C)N1C(=O)/C(=C/c2ccc3c(c2)CCN3CCCCl)C(=O)NC1=S (configuration not stated)	2	0	22	-1	-5	85*	12	-3
CCCCn1c(NC(=O)c2ccc(Br)o2)c(C(=O)OCC)c2nc3ccccc3nc21	2	-1	21	45*	-3	70*	-1	-5
O=C1NC(=O)N(Cc2ccccc2)C(=O)/C1=C\c1ccco1	3	1	27	6	8	29	·	·
CNC(=O)Oc1c(C)[nH]ccc1=O	-3	0	1	0	·	5	·	·
Cc1cccc(N2C(=O)NC(=O)/C(=C\c3cc(C)n(-c4sc5c(c4C#N)CCCC5)c3C)C2=O)c1C	3	3	24	54*	-7	71*	15	-3
CCC1(C)CN(S(=O)(=O)OCC(Cl)(Cl)Cl)C(=O)N1 (configuration not stated)	-2	1	4	5	-2	1	·	·
O=C1c2ccccc2-c2cc3ccccc3cc21	1	0	-9	-25	-8	3	·	·
